T cruzi repl = blocks replication of Trypanosoma cruzi; inhibition, % (concentration not given with the values); T. cruzi beta-gal in NIH3T3, luminescence, 90 h; 1.4% of 300,000 active; AID 1885;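 active = mean inhibition across valid replicates above about 55%, limit read from the data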;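 also: signal also drops with host cell toxicity which is not excluded here; 0% = plate median of DMSO wells and 100% = zero luminescence signal; higher percent means less beta-gal luminescence so fewer parasites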
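Read-out: Parasite load inhibition, % | Test system: Mouse NIH/3T3 fibroblasts infected with β-gal-expressing T. cruzi Tulahuen C4 | Amount: 5,000 cells/well | Medium: DMEM, 2% fetal bovine serum | Signal: GalScreen β-gal luminescence, detergent lysis, 60 min | Timing: 3 h attach, ≥90 h co-culture | Also added: Tulahuen C4 trypomastigotes, 5000/well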
L major viab = inhibitors of Leishmania major promastigote growth; 9% of 200,000 active; AID 1063; inhibition, % at 10 µM; Leishmania major promastigotes, resazurin fluorescence viability; in the data active = inhibition above about 50%;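 also: promastigotes grown with compound for 44 hours at 28 °C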
DTT redox prof = compounds producing H2O2 with reducing agent – biochemical, NIH compound library profiling, artefact control for MLSCN library redox annotation, primary screen; DTT-dependent redox cycling H2O2, phenol red/HRP absorbance; 100% = 100 µM peroxide control, 0% = buffer; activation, % at 10 µM; 0.03% of 200,000 active; AID 878;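 active = activation of at least 50% relative to the plate's high and low controls in the primary single-dose screen; inactive = activation below 50%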;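 also: compound incubated with DTT at 0.8 mM final as the reducing agent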
Lipid droplet = modulators of hepatic lipid droplet formation | 0.4% of 240,000 active | inhibition, % at 6.5 µM | AML12 mouse hepatocytes, oleate lipid droplets, BODIPY imaging;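 active = lipid droplet intensity inhibited by at least 50%, with more than 500 cells counted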
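Assay system: AML12 hepatocytes (mouse) / Also added: 100 µM oleic acid challenge / Times: overnight treatment with compound plus oleate / Detection: high-content imaging of BODIPY-stained droplets and DAPI nuclei / Evaluation: % inhibition of lipid droplet signal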
MPTP block = blocks calcium-induced mitochondrial swelling; isolated mouse mitochondria, Ca2+ swelling absorbance, 30 min; inhibition, % at 10 µM; 1.4% of 360,000 active; AID 602449;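 active = inhibition of 50% or more, scaled per plate between neutral and stimulator controls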;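 also: 0% = DMSO wells given calcium and 100% = 1 mM EGTA wells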
An asterisk follows results filed as active; x = not tested or not shown. The sample as a whole holds a higher share of hits than the screen did.

SMILES | T cruzi repl | L major viab | DTT redox prof | Lipid droplet | MPTP block
Cc1nc([N+](=O)[O-])c(Sc2nc3ccccc3n2C)n1Cc1ccccc1 | 13.4 | 96.3* | 0.0 | 19.9 | -0.1
CN(CC(=O)Nc1ccc(OC(F)(F)F)cc1)C(=O)/C=C/c1cc2c(cc1[N+](=O)[O-])OCO2 | x | x | x | x | 0.9
CN(Cc1ccccc1)c1nc2c(c(=O)[nH]c(=O)n2C)n1CCOc1ccccc1 | 10.4 | 55.1* | 0.0 | x | -1.3
COc1ccc(OC)c(NC(=O)Nc2nnc(COCCO)s2)c1 | x | x | x | x | -0.6
CC(=O)Nc1ccc(NC(=O)CSc2nc3[nH]ncc3c(=O)n2-c2ccccc2)cc1 | -10.0 | x | x | 2.1 | 3.3
Nc1nc2cc(Cl)ccc2cc1C(=O)NCCCc1ccccc1 | x | x | x | x | 27.5
CCCCOc1ccc(NC(=O)CN2CCN(CC)CC2)cc1 | 4.1 | x | x | -24.8 | 0.7
Cc1ccc(-c2sc(C(=O)NN)c(C)c2C#N)cc1 | -1.6 | x | x | 2.6 | 3.0
Cc1c2c(nc3ccccc13)CCC(C(C)(C)C)C2 (centres undefined) | 56.6* | 48.9 | -1.0 | 3.8 | 4.9
COc1ccc2[nH]cc(CCn3ccc(O)c(C/C=C/c4ccccc4)c3=O)c2c1 | 37.2 | 100.0* | -1.4 | 40.3 | 1.0
N#Cc1ccc(C(=O)Nc2cc(S(=O)(=O)N3CCCC3)ccc2OCC(F)(F)F)cc1 | -3.9 | 58.5* | 0.3 | -9.8 | -0.4
Cc1c(C(=O)O)sc2nc3n(c(=O)c12)CCCCC3 | -5.9 | -3.8 | 0.0 | 10.0 | -0.8
COc1ccc2cc(CCNS(=O)(=O)c3ccc(NC(C)=O)cc3)c(=O)[nH]c2c1 | -0.9 | x | x | 2.1 | -0.1
O=C(COc1ccc(Br)cc1CNCCc1ccccc1)NCc1ccccc1 | 51.0 | 88.1* | -0.4 | -17.2 | 35.8
O=C1/C(=C/c2cccc([N+](=O)[O-])c2)CCc2ccccc21 | 3.1 | 95.4* | -0.4 | -7.1 | -1.6
CCN(CC)S(=O)(=O)c1ccc2[nH]cc(C(=O)NCCN3CCCCCC3)c(=O)c2c1 | 2.2 | -3.3 | 0.0 | x | -1.3
NC(=O)CCC(NS(=O)(=O)c1ccc(Cl)cc1)C(=O)NCc1ccc(Cl)cc1 (centres undefined) | 12.6 | 60.2* | -0.7 | -0.9 | -1.8
CCN(Cc1ccc(O)cc1)CC1CCCN(CCc2cccc(F)c2)C1 (centres undefined) | 60.7* | x | x | -3.0 | 0.6
COCCCNC(=O)Cn1c(=O)n(CCCCCC(=O)Nc2ccccc2)c(=O)c2sccc21 | 21.5 | 50.2* | 0.1 | -8.1 | -1.1
CC(C)=CCCC(C)CN1CCC(n2nccc2NC(=O)c2ccc3c(c2)OCO3)CC1 (centres undefined) | 56.6* | x | x | 12.1 | 2.9
Cc1ccccc1C(=O)N1CCN(c2ccc([N+](=O)[O-])c(NCc3cccnc3)c2)CC1 | 9.4 | 25.2 | -0.7 | -5.7 | 3.4
O=C(CCC(=O)N(CC(=O)NC1CCCCC1)c1ccc(F)cc1)Nc1ccccn1 | 9.0 | x | x | 2.5 | -0.5
Cc1ccc(NC(=O)C2=C(O)CCn3c2nc2ccccc23)cc1 | 4.6 | 57.4* | -13.1 | 14.2 | -0.6
CNC(=S)N1CCn2cccc2C1c1cc(OC)c(OC)c(OC)c1 (centres undefined) | -5.2 | -1.4 | -0.3 | 4.8 | 0.2
O=[N+]([O-])c1cc(O)c2ncccc2c1 | -18.5 | 100.1* | 0.1 | 14.6 | x
SMILES | T cruzi repl | L major viab | DTT redox prof | Lipid droplet | MPTP block
CC(=O)Nc1ccc(-c2csc(NCc3ccccc3)n2)cc1 | 20.8 | 60.3* | -0.4 | -7.8 | -0.2
O=C(C1=C[C@H](c2csc3ccccc23)C[C@H](OCc2ccc(CO)cc2)O1)N1CCN(Cc2ccc3c(c2)OCO3)CC1 | 61.9* | 65.9* | 0.3 | -15.5 | -1.1
Clc1cccc2c1CCN(Cc1nc(-c3cnccn3)no1)C2 | 4.2 | 12.3 | -2.3 | -5.2 | -1.9
S=C(NN=C1C2CC3CC(C2)CC1C3)Nc1ccccc1 | 7.7 | 98.7* | -0.1 | 0.1 | -1.0
CCOC(=O)c1ccc(N2CCN(c3cc(C)ccc3C)CC2)c(N)c1 | 16.4 | x | x | x | 0.4
Cc1cc(C)cc(NC(=O)/C=C/c2ccc([N+](=O)[O-])s2)c1 | 46.9 | 81.7* | 0.6 | -12.7 | 0.9
c1ccc(-c2nc(NCc3cccnc3)c3ccccc3n2)cc1 | 37.0 | 80.1* | -5.8 | x | -0.3
COc1cc(C#N)c(N=C(SCC#N)N2CCOCC2)cc1OC | -9.9 | -2.9 | 1.2 | 9.8 | -1.0

Screening data (PubChem BioAssay)
